Results gathered from unrelated publications.
Compare with care: the assays were run in different laboratories.
Target: Myosin light chain kinase, smooth muscle (MYLK, Homo sapiens, UniProt Q15746)

COc1cnc(Nc2cccc(S(N)(=O)=O)c2)nc1N1CCN(c2ccccc2)CC1
remaining binding (binding; competition with immobilised ligand; 1 µM): 70%

Cc1cnc(Nc2ccc(C(=O)N3CCC(N4CCCC4)CC3)cc2)nc1-c1cc2ccccc2s1
remaining binding (binding; competition with immobilised ligand; 1 µM): 15%

CN(C)c1nccc(-c2cnc3ncccn23)n1
remaining binding (binding; 1 µM): 94%

COc1ncc2cc3ccccc3nc2c1C#N
remaining binding (binding; competition with immobilised ligand; 5 µM): 92%

CCN1CCN(Cc2ccc(C(=O)Nc3ccc(C)c(Oc4ccc5c(c4)CC(=O)N5)c3)cc2C(F)(F)F)CC1
remaining binding (binding; competition with immobilised ligand; 1 µM): 100%

Cc1cc(C)c(-n2ccn3nc(-c4cccnc4)cc23)cc1NC(=O)c1cc(C#N)cc(S(F)(F)(F)(F)F)c1
remaining binding (cell-free assay; competition with immobilised ligand; 0.1 µM): 57.7%

COc1ccnn2ncc(-c3ccnc(N(C)C)n3)c12
remaining binding (binding; 1 µM): 100%

c1cncc(-c2cccc(Nc3nccc(NC4CCCCC4)n3)c2)c1
remaining binding (binding; competition with immobilised ligand; 10 µM): 62%

Nc1ncc2c(n1)-c1c([nH]c3ccc(C#CC4CC4)cc13)CCCC2
remaining binding (binding; competition with immobilised ligand; 1 µM): 92%

CCCCN(CCCC)C(=O)CN1C[C@H](c2cc(OC)c3c(c2)OCO3)[C@@H](C(=O)O)[C@@H]1CC(C)(C)CCC
remaining binding (cell-free assay; competition with immobilised ligand; 1 µM): 100%

F[C@@H]1CCN(c2nccc(-c3cnn4ncccc34)n2)C1
remaining binding (binding; 1 µM): 72%

O=C(O)[C@@H]1[C@@H](Cn2nnc3ccccc3c2=O)CC[C@H]1C(=O)c1ccc(OCCC2CCOCC2)cc1
remaining binding (cell-free assay; competition with immobilised ligand; 1 µM): 100%

CN(C)c1nccc(-c2cnn3ncccc23)n1
remaining binding (binding; 1 µM): 63%

FC(F)(F)c1ccc2c(c1)nc(-c1cccnc1)n2C1CC1
remaining binding (cell-free assay; competition with immobilised ligand; 1 µM): 100%

c1cnn2ncc(-c3ccnc(N4CCC45COC5)n3)c2c1
remaining binding (binding; 1 µM): 84%

CO[C@@H](C)c1c(Nc2ccc([C@H](N(C)C(=O)C3CCS(=O)(=O)CC3)C(F)(F)F)cc2)cnc2cc(Cl)nn12
remaining binding (cell-free assay; competition with immobilised ligand; 1 µM): 95%

N[C@H]1CCN(c2nccc(-c3cnn4ncccc34)n2)C1
remaining binding (binding; 1 µM): 81%

O=C(c1ccc(Nc2ncc(Cl)c(-c3cc4ccccc4s3)n2)cc1)N1CCC(N2CCCC2)CC1
remaining binding (binding; competition with immobilised ligand; 1 µM): 54%

C[C@@H]1CN(c2cc(-c3nn(C)c4ccc(OC5(C)CC5)cc34)ncn2)C[C@H](C)O1
remaining binding (cell-free assay; competition with immobilised ligand; 1 µM): 64%

O=C(NCC1CCOCC1)c1n[nH]cc1NC(=O)c1c(F)cccc1F
remaining binding (binding; competition with immobilised ligand; 1 µM): 70%

O=C(c1ccc(Nc2nccc(-c3cc4ccccc4s3)n2)cc1)N1CCC(N2CCCC2)CC1
remaining binding (binding; competition with immobilised ligand; 1 µM): 61%
